The entries come from a sample that favours hits as a whole.
L major viab: inhibitors of Leishmania major promastigote growth; hit rate 9% among 200,000; inhibition, % at 10 µM; Leishmania major promastigotes, resazurin fluorescence viability;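 note: promastigotes grown with compound for 44 hours at 28 °C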
Diaph inh CS: inhibits diaphorase or chemically oxidizes, flagging diaphorase assay artifacts; diaphorase resazurin-to-resorufin fluorescence, NADH, 16 min; bacterial (C. kluyveri) enzyme, not human; inhibition, % at 20 µM; hit rate 0.69% among 190,000; AID 1217;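 active = primary screen inhibition at 20 µM above a set limit, cut at about 50% in these data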
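Detection: fluorescence of resorufin formed from resazurin, Ex 544/Em 590 nm; test system: Clostridium kluyveri diaphorase enzyme; amount: 0.14 U/mL diaphorase, enzyme working solution; times: 16-min room-temperature incubation before reading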
G6PDH CS: counter-screen for G6PDH assay hits: L. mesenteroides G6PDH inhibition; Purified L. mesenteroides G6PDH, diaphorase/resazurin coupled fluorescence, 45 min; inhibition, % at 5 µM; hit rate 0.12% among 200,000; AID 1020
PfGluPho inh: PfG6PD (Plasmodium falciparum) enzyme inhibition. PfGluPho enzyme, NADPH resazurin-diaphorase fluorescence. inhibition, % at 20 µM. hit rate 0.78% among 350,000. AID 504690;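 active = inhibition reaching at least a set limit at 20 µM in the primary screen, cut at about 59% in these data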
DTT redox prof: compounds producing H2O2 with reducing agent – biochemical, NIH compound library profiling, artefact control for MLSCN library redox annotation, primary screen. hit rate 0.03% among 200,000. AID 878. DTT-dependent redox cycling H2O2, phenol red/HRP absorbance; 100% = 100 µM peroxide control, 0% = buffer. activation, % at 10 µM;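 active = activation of at least 50% relative to the plate's high and low controls in the primary single-dose screen; inactive = activation below 50%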;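 note: compound incubated with DTT at 0.8 mM final as the reducing agent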
Diaphorase act: activates diaphorase or chemically reduces, flagging diaphorase assay artifacts | Diaphorase/resazurin coupled assay, resorufin fluorescence, 16 min; stronger effect = higher value; 1 = vehicle wells, 0 = NADH-free wells | hit rate 0.005% among 190,000 | activation factor at 20 µM;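 active = diaphorase activity raised at least twofold by the compound at 20 µM; inactive = activation factor below 2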
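Test system: Clostridium kluyveri diaphorase, purified enzyme. Buffer or medium: 50 mM HEPES pH 7.4 buffer plus MgCl2 and Tween 20. Also added: 0.114 mM NADH and 0.1 mM resazurin, final amounts. Dosing: compound 20 µM once, DMSO 1%. Schedule: 16 min enzyme reaction, ambient temperature. Detection: fluorescence of resorufin, 544 nm excitation, 590 nm emission.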
Of the large screens only hits and unclear results are named; the others gave an inactive call. Cut-off read from the data, not from the text of the source, unless noted: active = inhibition above about 50%; inactive = the rest.

COc1cc2c(C#N)c(N3CCOCC3)nc(N)c2c(N)n1	none
O=C(N/N=C(\c1ccccc1)c1ccccn1)c1cccc([N+](=O)[O-])c1	L major viab 100
COc1ccc2cc(C(=O)C3CCCN(Cc4ccccn4)C3)ccc2c1 (stereo not drawn)	none
CCOC(=O)N1CCN(Cc2cc(Cl)c3cccnc3c2O)CC1	L major viab 100.2, Diaph inh CS 61.0
COc1ccccc1N1CCN(C2CCN(C3CCC(c4ccccc4)CC3)CC2)CC1 (stereo not drawn)	L major viab 99 (no result: PfGluPho inh)
C#CC(=O)N(c1cccc(OC)c1)C(C(=O)NC1CCCC1)c1cccs1 (stereo not drawn)	L major viab 100
CCn1cc(C(=O)Nc2ccccc2)c(=O)c2ccc(C)nc21	none (no result: Diaph inh CS, PfGluPho inh, Diaphorase act)
CN(c1ccccc1)S(=O)(=O)c1ccc(Cl)c(C(=O)Nc2ccc(-c3nc4ccccc4[nH]3)cc2)c1	L major viab 96
O=[N+]([O-])c1cccc(S(=O)(=O)c2cccc([N+](=O)[O-])c2)c1	none
O=C(N/N=C\c1c(O)ccc2ccccc12)c1ccc(Cn2cccn2)o1	L major viab 98.5
CC(C)/C=C/CN1CCN(CCCc2ccccc2)C(CCO)C1 (stereo not drawn)	none (no result: L major viab, Diaph inh CS, G6PDH CS, DTT redox prof, Diaphorase act)
Nc1nc(-c2ccccc2)c(CCCOc2ccc(NC(=O)CBr)cc2)c(=O)[nH]1	none (no result: L major viab, Diaph inh CS, G6PDH CS, DTT redox prof, Diaphorase act)
Cc1nn(C)c(Cl)c1CN1CCN(C2CCCC2)C(CCO)C1 (stereo not drawn)	none
Cc1ccc(OCC(=O)NNC(=O)c2cc(S(=O)(=O)N(C)C)ccc2N2CCCC2)cc1	none (no result: L major viab, Diaph inh CS, G6PDH CS, DTT redox prof, Diaphorase act)
COCCOC(=O)C1=C(C)NC(=O)NC1c1cn(-c2ccccc2)nc1-c1cccs1 (stereo not drawn)	none
O=C(Nc1ccc(Cl)c(Cl)c1)N1CCCCCC1	none (no result: L major viab, Diaph inh CS, G6PDH CS, DTT redox prof, Diaphorase act)
CCOC(=O)c1cccc(Nc2ncnc3ccc(C)cc23)c1	L major viab 56
Clc1ccccc1-c1ccc(/C=N/n2cnnc2)o1	none
COC(=O)c1cc2c(ccn2-c2ccc(F)cc2)n1CC(C)C	L major viab 98.4
CCOC(=O)CNC(c1ccccc1)c1cc(Br)ccc1NC(=O)CCN1CCOCC1 (stereo not drawn)	L major viab 98
CC(=O)Nc1ccc(Nc2cc(C)nc3c(-c4ccc(Cl)cc4)c(C)nn23)cc1	L major viab 93
COc1ccc(S(=O)(=O)N2CCOCC2)cc1NC(=O)COC(=O)C1COc2ccccc2O1 (stereo not drawn)	L major viab 66.2
CC(=O)Nc1ccc(Nc2cc(C)nc3c(-c4ccc(Cl)cc4)cnn23)cc1	L major viab 79
CCN(c1ccccc1)S(=O)(=O)c1ccc(C(C(=O)OC)C(=O)OC)c([N+](=O)[O-])c1	L major viab 99
CC(=O)Nc1ccc(C23CC4CC(CC(C4)C2)C3)cc1	none (no result: L major viab, Diaph inh CS, G6PDH CS, DTT redox prof, Diaphorase act)
CCN(c1ccccc1)S(=O)(=O)c1ccc(Oc2ccccc2C(C)=O)nc1	none (no result: L major viab, Diaph inh CS, G6PDH CS, DTT redox prof, Diaphorase act)
CCOc1nc(Nc2ccc([N+](=O)[O-])cc2)nc(NC(C)(C)C)n1	L major viab 73.7
COC(=O)CCCC1=CC2=CC(=O)C(C)(OC(=O)c3cccs3)C(=O)C2=CN1C1CCCCC1 (stereo not drawn)	none (no result: L major viab, Diaph inh CS, G6PDH CS, DTT redox prof, Diaphorase act)
CN(CC(=O)Nc1ccccc1Cl)C(=O)Cn1cnc2ccccc2c1=O	none (no result: L major viab, Diaph inh CS, G6PDH CS, DTT redox prof, Diaphorase act)
O=C(N/N=C/c1ccc2cccc(OCc3ccccc3)c2n1)c1ccc(Cl)cc1	L major viab 68
CCOC(=O)c1ccc(NC(=O)Cn2nnc(-c3ccccc3F)n2)cc1	L major viab 61
CCN(CC)c1ccc(NC(=O)COc2ccccc2C#N)cc1S(=O)(=O)Nc1ccc(OC)cc1	L major viab 99
O=C(Nc1cccc(F)c1)NC1CCCCC1	none
NC(N)=Nc1nc(-c2ccccc2)c2cc(F)ccc2n1	L major viab 100
CCOC(=O)CNC(c1ccccc1)c1cc(Br)ccc1NC(=O)OCC (stereo not drawn)	L major viab 54
O=C(NCCCn1ccnc1)c1cc2c(s1)CCCCC2	L major viab 60
C#CCOCCOCCOCCNc1nc(N2CCN(C(=O)C([C@@H](C)CC)n3cc(C(N)CO)nn3)CC2)nc(N2CCN(C(=O)C([C@@H](C)CC)n3cc(C(N)COC(=O)C(F)(F)F)nn3)CC2)n1 (stereo partly drawn)	none (no result: L major viab, Diaph inh CS, G6PDH CS, DTT redox prof, Diaphorase act)
Cc1ccc[n+](CC(=O)Nc2nc3ccccc3s2)c1	none
CCn1c2ccccc2c2cc(/C=N/NC(=O)c3ccc(O)cc3)ccc21	L major viab 67
COc1ccc(OC)c(NC(=O)C(C)N2c3cccc4cccc(c34)S2(=O)=O)c1 (stereo not drawn)	none (no result: L major viab, Diaph inh CS, G6PDH CS, DTT redox prof, Diaphorase act)
Cc1ccc(CN2CCN(CCCc3ccccc3)CC2CCO)cc1 (stereo not drawn)	L major viab 86.7
Cc1ccc(-n2c(N)c(C(=O)Nc3c(C)n(C)n(-c4ccccc4)c3=O)c3nc4ccccc4nc32)cc1C	L major viab 79 (no result: PfGluPho inh)
O=[N+]([O-])c1cccc(-c2nnc(-c3ccccc3)o2)c1	none
CCOc1cc(C#N)ccc1OCC(=O)N1CCN(C(=O)c2cccs2)CC1	none (no result: L major viab, Diaph inh CS, G6PDH CS, DTT redox prof, Diaphorase act)
COc1ccc(-n2nc(C#N)c(Cl)cc2=O)cc1	L major viab 99.5
CCCS(=O)(=O)N1CCN(CC2CC3C=CC2C3)CC1 (stereo not drawn)	L major viab 88
O=C(N/N=C/c1ccc(-c2ccccc2[N+](=O)[O-])o1)[C@H]1C[C@@H]1c1ccccc1	L major viab 90, Diaph inh CS 52
COc1cccc(NC(=O)CSc2nc3ccccc3cc2Cc2ccccc2)c1	none
Cc1cc(C)cc(Nc2cc(=O)n(C3CCCCC3)c(=O)[nH]2)c1	none
CC(C)(C)C(=O)/C(=C/c1ccc(Cl)cc1)n1cncn1	none (no result: L major viab, Diaph inh CS, G6PDH CS, DTT redox prof, Diaphorase act)
CCC(C)NCCCOc1c(C)cc(C)cc1Br (stereo not drawn)	L major viab 99
O=C(NCc1ccncc1)C12CC3CC(CC(C3)C1)C2	none
CCn1c(C(=O)O)c(CC(=O)Nc2ccccc2OC)c2ccccc21	none (no result: L major viab, Diaph inh CS, G6PDH CS, DTT redox prof, Diaphorase act)
Cc1ccc(Oc2nc(CN3CCOCC3)nc3sc4c(c23)CCC(C)C4)cc1C (stereo not drawn)	L major viab 97
CCOC(=O)C1(CCOC)CCN(C(C)CCc2ccc(OC)cc2)CC1 (stereo not drawn)	L major viab 91
CCC(=O)NC(c1ccc(OC)cc1)c1cc(Cl)c2cccnc2c1O (stereo not drawn)	L major viab 98.2 (no result: Diaph inh CS, Diaphorase act)
Brc1cccc(-c2nnc3n2CCCCC3)c1	none
COc1ccc(N2CCN(C(c3cccc(OC)c3OC)c3nnnn3C3CCCC3)CC2)cc1 (stereo not drawn)	L major viab 72
CSc1cccc(NC(=O)C2CCN(C(=O)c3ccccc3C)CC2)c1	none
COC(=O)c1nn(-c2nc(-c3cccc(OC)c3)cc(C(F)(F)F)n2)cc1[N+](=O)[O-]	L major viab 90
Cc1ccc(C(=O)N/C(=C\c2ccc(Cl)cc2)C(=O)NCCCN2CCOCC2)cc1	none

Screening results deposited in PubChem BioAssay by several laboratories.
